Entries after “also recorded” stand apart in the source; their conditions may differ.
Experiments:
[1] = tested on: ULK3; assay: Immunoblot in U266 MM cells; type: cell-based, Human; conditions: 6 h
Procedure, shortened: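 Lysates quantified by BCA; 30 μg protein run on 10–15% SDS-PAGE (100 V, 2 h) and transferred to PVDF. Membranes blocked 1 h in TBST with 5% milk/5% BSA, probed overnight at 4 °C with primary (1:1000), then HRP secondary (1:1000). ECL detection; densitometry values annotated on the blot.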

[2] = tested on: U266 MM cells; assay: Cyto-ID autophagy assay; type: cell-based, Human; conditions: U266, 1 μM
Procedure, shortened: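 U266 cells exposed to 1 μM test compound or vehicle for 6 h at 37 °C, washed, then stained 30 min in the dark with Cyto-ID Green plus DAPI (100 ng/ml) in 1% FBS assay buffer. Flow cytometry gave MFI and % Cyto-ID+ in live singlet cells. Confocal imaging (Hoechst/Cyto-ID) gave mean cytoplasmic intensity per group, compared by Kruskal–Wallis.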

[3] = tested on: MM cells (5TGM1, 8226, and U266); assay: MTS assay on MM cells; type: cell-based
Procedure, shortened: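 MM lines grown at 37 °C in RPMI 1640 with 10% heat-inactivated FBS plus pen/strep and plated at 2 × 10^5 cells/mL (96-well) or 3 × 10^5 cells/mL (384-well). Exposed to test compound or vehicle (HPβCD or DMSO) for 48 h. MTS absorbance read at 490 nm after 2 h at 37 °C; mean of technical replicates; three independent experiments.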

## Cc1[nH]c(/C=C2\C(=O)Nc3ccccc32)c(C)c1CCC(=O)O [SU6668]
[1]
  ULK3 protein levels: does not impact

## Cc1sc2c(c1C)C(c1ccc(Cl)cc1)=N[C@@H](CC(=O)OC(C)(C)C)c1nnc(C)n1-2 [JQ1]
[2]
  autophagy (Cyto-ID): had no effect; also recorded: did not impact autophagy

## N#CC[C@H](C1CCCC1)n1cc(-c2ncnc3[nH]ccc23)cn1 [ruxolitinib]
[3]
  cell survival in vitro: had no effect; also recorded: not affected

Reference: article PMC13601514 (Nature Communications, 2026)
